Reference: ChEMBL document CHEMBL1152649, “Synthesis, cytotoxicity and human telomerase inhibition activities of a series of 1,2-heteroannelated anthraquinones and anthra[1,2-d]imidazole-6,11-dione homologues” (2009)

What was measured:
[1] = Cytotoxicity against human H1299 cells at 1 uM after 48 hrs by MTT assay; assay type: functional; settings: NCI-H1299, 48 h
Outline: (§1)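 H1299 non-small cell lung cancer cells were grown in RPMI 1640 with 10% FBS, penicillin and streptomycin at 37 °C under 5% CO2. About 2 × 10³ cells per well were seeded and left 24 h. Compounds were dissolved fresh in DMSO, diluted into complete medium and applied for 48 h. MTT was then added for 4 h at 37 °C, followed by lysis buffer (20% SDS, 50% DMF) for 16 h, and absorbance was read at 550 nm.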

[2] = Cytotoxicity against human H1299 cells at 10 uM after 48 hrs by MTT assay; assay type: functional; settings: NCI-H1299, 48 h; outline: as §1
[3] = Cytotoxicity against human H1299 cells at 100 uM after 48 hrs by MTT assay; assay type: functional; settings: NCI-H1299, 48 h; outline: as §1
[4] = tested on: A549; experiment: Antiproliferative activity against human A549 cells assessed as cell growth at 10 uM; assay type: functional; settings: read-out: Activity
Outline: (§2)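 NCI 60 cell line panel, single-dose screen (10^-5 M) run by the developmental therapeutics program protocol. Results are given as growth percent of treated cells relative to untreated control cells for each line.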

[5] = tested on: HOP-62; experiment: Antiproliferative activity against human HOP62 cells assessed as cell growth at 10 uM; assay type: functional; settings: read-out: Activity; outline: as §2
[6] = Antiproliferative activity against human Hs 578T cells assessed as cell growth at 10 uM; assay type: functional; settings: read-out: Activity; outline: as §2
[7] = tested on: MDA-MB-231; experiment: Antiproliferative activity against human MDA-MB-231 cells assessed as cell growth at 10 uM; assay type: functional; settings: read-out: Activity; outline: as §2
[8] = tested on: MDA-MB-435; experiment: Antiproliferative activity against human MDA-MB-435 cells assessed as cell growth at 10 uM; assay type: functional; settings: read-out: Activity; outline: as §2
[9] = tested on: NCI/ADR-RES; experiment: Antiproliferative activity against human NCI/ADR-RES cells assessed as cell growth at 10 uM; assay type: functional; settings: read-out: Activity; outline: as §2
[10] = tested on: T47D; experiment: Antiproliferative activity against human T47D cells assessed as cell growth at 10 uM; assay type: functional; settings: read-out: Activity
Outline: (§3)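 NCI 60 cell line panel, single dose (10^-5 M), run per the Developmental Therapeutics Program protocol (one dose mean graph). Each result is the growth percentage of treated cells relative to untreated control cells.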

[11] = tested on: OVCAR-3; experiment: Antiproliferative activity against human OVCAR-3 cells assessed as cell growth at 10 uM; assay type: functional; settings: read-out: Activity; outline: as §2
[12] = tested on: OVCAR-4; experiment: Antiproliferative activity against human OVCAR4 cells assessed as cell growth at 10 uM; assay type: functional; settings: read-out: Activity; outline: as §2
[13] = tested on: OVCAR-5; experiment: Antiproliferative activity against human OVCAR5 cells assessed as cell growth at 10 uM; assay type: functional; settings: read-out: Activity; outline: as §2
[14] = tested on: OVCAR-8; experiment: Antiproliferative activity against human OVCAR8 cells assessed as cell growth at 10 uM; assay type: functional; settings: read-out: Activity; outline: as §2
[15] = tested on: CCRF-CEM; experiment: Antiproliferative activity against human CCRF-CEM cells assessed as cell growth at 10 uM; assay type: functional; settings: read-out: Activity; outline: as §2
[16] = tested on: HL-60(TB); experiment: Antiproliferative activity against human HL-60(TB) cells assessed as cell growth at 10 uM; assay type: functional; settings: read-out: Activity
Outline: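 NCI Developmental Therapeutics Program 60-cell-line one-dose screen at 10^-5 M. Readout is growth percentage of treated cells relative to untreated control cells.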

[17] = tested on: K562; experiment: Antiproliferative activity against human K562 cells assessed as cell growth at 10 uM; assay type: functional; settings: read-out: Activity; outline: as §2
[18] = Antiproliferative activity against human RPMI8266 cells assessed as cell growth at 10 uM; assay type: functional; settings: read-out: Activity; outline: as §2
[19] = tested on: SR; experiment: Antiproliferative activity against human SR cells assessed as cell growth at 10 uM; assay type: functional; settings: read-out: Activity; outline: as §3
[20] = tested on: 786-0; experiment: Antiproliferative activity against human 786-0 cells assessed as cell growth at 10 uM; assay type: functional; settings: read-out: Activity; outline: as §2
[21] = tested on: A498; experiment: Antiproliferative activity against human A498 cells assessed as cell growth at 10 uM; assay type: functional; settings: read-out: Activity; outline: as §2
[22] = tested on: ACHN; experiment: Antiproliferative activity against human ACHN cells assessed as cell growth at 10 uM; assay type: functional; settings: read-out: Activity; outline: as §2
[23] = tested on: CAKI-1; experiment: Antiproliferative activity against human Caki1 cells assessed as cell growth at 10 uM; assay type: functional; settings: read-out: Activity; outline: as §2
[24] = tested on: SN12C; experiment: Antiproliferative activity against human SN12C cells assessed as cell growth at 10 uM; assay type: functional; settings: read-out: Activity; outline: as §2
[25] = tested on: TK-10; experiment: Antiproliferative activity against human TK10 cells assessed as cell growth at 10 uM; assay type: functional; settings: read-out: Activity; outline: as §3
[26] = tested on: UO-31; experiment: Antiproliferative activity against human UO31 cells assessed as cell growth at 10 uM; assay type: functional; settings: read-out: Activity; outline: as §3
[27] = tested on: LOX IMVI; experiment: Antiproliferative activity against human LOXIMVI cells assessed as cell growth at 10 uM; assay type: functional; settings: read-out: Activity; outline: as §2
[28] = tested on: M14; experiment: Antiproliferative activity against human M14 cells assessed as cell growth at 10 uM; assay type: functional; settings: read-out: Activity; outline: as §2
[29] = tested on: Malme-3M; experiment: Antiproliferative activity against human MALME-3M cells assessed as cell growth at 10 uM; assay type: functional; settings: read-out: Activity; outline: as §2
[30] = tested on: SK-MEL-2; experiment: Antiproliferative activity against human SK-MEL-2 cells assessed as cell growth at 10 uM; assay type: functional; settings: read-out: Activity; outline: as §2
[31] = tested on: SK-MEL-28; experiment: Antiproliferative activity against human SK-MEL-28 cells assessed as cell growth at 10 uM; assay type: functional; settings: read-out: Activity; outline: as §2
[32] = tested on: SK-MEL-5; experiment: Antiproliferative activity against human SK-MEL-5 cells assessed as cell growth at 10 uM; assay type: functional; settings: read-out: Activity; outline: as §2
[33] = tested on: UACC-257; experiment: Antiproliferative activity against human UACC257 cells assessed as cell growth at 10 uM; assay type: functional; settings: read-out: Activity; outline: as §3
[34] = tested on: SF-268; experiment: Antiproliferative activity against human SF268 cells assessed as cell growth at 10 uM; assay type: functional; settings: read-out: Activity; outline: as §2
[35] = tested on: SF-295; experiment: Antiproliferative activity against human SF295 cells assessed as cell growth at 10 uM; assay type: functional; settings: read-out: Activity; outline: as §2
[36] = tested on: SNB-19; experiment: Antiproliferative activity against human SNB19 cells assessed as cell growth at 10 uM; assay type: functional; settings: read-out: Activity; outline: as §2
[37] = tested on: SNB-75; experiment: Antiproliferative activity against human SNB75 cells assessed as cell growth at 10 uM; assay type: functional; settings: read-out: Activity; outline: as §3
[38] = tested on: U-251; experiment: Antiproliferative activity against human U251 cells assessed as cell growth at 10 uM; assay type: functional; settings: read-out: Activity; outline: as §3
[39] = tested on: NCI-H23; experiment: Antiproliferative activity against human NCI-H23 cells assessed as cell growth at 10 uM; assay type: functional; settings: read-out: Activity; outline: as §2
[40] = tested on: NCI-H322M; experiment: Antiproliferative activity against human NCI-H322M cells assessed as cell growth at 10 uM; assay type: functional; settings: read-out: Activity; outline: as §2
[41] = tested on: NCI-H460; experiment: Antiproliferative activity against human NCI-H460 cells assessed as cell growth at 10 uM; assay type: functional; settings: read-out: Activity; outline: as §2
[42] = tested on: COLO 205; experiment: Antiproliferative activity against human COLO205 cells assessed as cell growth at 10 uM; assay type: functional; settings: read-out: Activity; outline: as §2
[43] = tested on: HCC 2998; experiment: Antiproliferative activity against human HCC2998 cells assessed as cell growth at 10 uM; assay type: functional; settings: read-out: Activity; outline: as §2
[44] = tested on: HCT-116; experiment: Antiproliferative activity against human HCT116 cells assessed as cell growth at 10 uM; assay type: functional; settings: read-out: Activity; outline: as §2
[45] = molecular target: Telomerase reverse transcriptase (Homo sapiens) (UniProt O14746); experiment: Inhibition of TERT in human H1299 cells assessed as residual transcriptional activity at 10 uM after 24 hrs by SEAP reporter gene assay; values are per cent of control
[46] = tested on: PC-3; experiment: Antiproliferative activity against human PC3 cells assessed as cell growth at 10 uM; assay type: functional; settings: read-out: Activity; outline: as §2
[47] = tested on: HOP-92; experiment: Antiproliferative activity against human HOP92 cells assessed as cell growth at 10 uM; assay type: functional; settings: read-out: Activity; outline: as §2
[48] = tested on: NCI-H522; experiment: Antiproliferative activity against human NCI-H522 cells assessed as cell growth at 10 uM; assay type: functional; settings: read-out: Activity; outline: as §2

Chain of Telomerase reverse transcriptase (Homo sapiens) (O14746 whole entry): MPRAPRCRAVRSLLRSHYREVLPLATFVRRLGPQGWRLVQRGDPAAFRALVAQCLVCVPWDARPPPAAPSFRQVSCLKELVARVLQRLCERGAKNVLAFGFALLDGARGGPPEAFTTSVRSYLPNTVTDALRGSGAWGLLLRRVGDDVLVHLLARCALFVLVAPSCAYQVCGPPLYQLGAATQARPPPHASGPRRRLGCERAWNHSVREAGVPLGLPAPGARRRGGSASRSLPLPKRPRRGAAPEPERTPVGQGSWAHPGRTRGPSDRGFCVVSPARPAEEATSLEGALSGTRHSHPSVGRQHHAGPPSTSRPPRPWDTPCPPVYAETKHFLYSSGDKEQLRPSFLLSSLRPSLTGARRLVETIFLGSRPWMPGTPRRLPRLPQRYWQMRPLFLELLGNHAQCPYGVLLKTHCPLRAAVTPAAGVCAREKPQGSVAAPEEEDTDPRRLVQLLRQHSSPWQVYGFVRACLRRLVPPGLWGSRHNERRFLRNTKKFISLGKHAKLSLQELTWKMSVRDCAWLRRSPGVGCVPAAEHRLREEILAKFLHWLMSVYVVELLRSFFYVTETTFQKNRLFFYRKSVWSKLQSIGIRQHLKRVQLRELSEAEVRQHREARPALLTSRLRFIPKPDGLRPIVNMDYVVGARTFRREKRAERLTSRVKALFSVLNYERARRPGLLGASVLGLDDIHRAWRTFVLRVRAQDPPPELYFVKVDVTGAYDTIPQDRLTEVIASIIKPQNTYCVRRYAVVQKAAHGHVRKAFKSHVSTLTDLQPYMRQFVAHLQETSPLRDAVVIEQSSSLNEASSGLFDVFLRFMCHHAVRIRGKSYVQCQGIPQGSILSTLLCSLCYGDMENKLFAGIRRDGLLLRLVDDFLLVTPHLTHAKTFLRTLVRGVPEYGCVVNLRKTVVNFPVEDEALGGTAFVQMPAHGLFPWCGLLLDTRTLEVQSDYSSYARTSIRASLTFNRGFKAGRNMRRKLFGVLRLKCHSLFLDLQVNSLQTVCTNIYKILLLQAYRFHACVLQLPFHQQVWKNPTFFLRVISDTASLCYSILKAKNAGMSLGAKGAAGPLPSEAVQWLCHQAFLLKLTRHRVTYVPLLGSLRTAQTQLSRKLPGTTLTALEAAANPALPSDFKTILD

O=C1c2ccccc2C(=O)c2c1ccc1nsnc21
viability at 1 µM [1]: 40%
viability at 10 µM [2]: 16%
viability at 100 µM [3]: 17%
growth at 10 µM [4]: 104%
growth at 10 µM [5]: -100%
growth at 10 µM [6]: -7.4%
growth at 10 µM [7]: -17.3%
growth at 10 µM [8]: -87.9%
growth at 10 µM [9]: -2.53%
growth at 10 µM [10]: -45.5%
growth at 10 µM [11]: -15.5%
growth at 10 µM [12]: -94.4%
growth at 10 µM [13]: -20.1%
growth at 10 µM [14]: -10.1%
growth at 10 µM [15]: -30.8%
growth at 10 µM [16]: -21.8%
growth at 10 µM [17]: 49.6%
growth at 10 µM [18]: -28%
growth at 10 µM [19]: 4.96%
growth at 10 µM [20]: -26%
growth at 10 µM [21]: 130%
growth at 10 µM [22]: -94.3%
growth at 10 µM [23]: 1.97%
growth at 10 µM [24]: -73.3%
growth at 10 µM [25]: 97%
growth at 10 µM [26]: -79.3%
growth at 10 µM [27]: -50.6%
growth at 10 µM [28]: 74.5%
growth at 10 µM [29]: -71.5%
growth at 10 µM [30]: -73.2%
growth at 10 µM [31]: 15.5%
growth at 10 µM [32]: 8.52%
growth at 10 µM [33]: -83.1%
growth at 10 µM [34]: 16.3%
growth at 10 µM [35]: 126%
growth at 10 µM [36]: 79%
growth at 10 µM [37]: 79%
growth at 10 µM [38]: -89.3%
growth at 10 µM [39]: 16.1%
growth at 10 µM [40]: 126%
growth at 10 µM [41]: 77.4%
growth at 10 µM [42]: 112%
growth at 10 µM [43]: -0.74%
growth at 10 µM [44]: -50%
residual activity [45]: 10%

O=C1c2ccccc2C(=O)c2c1ccc1nc(-c3ccc4c(c3)OCO4)[nH]c21
viability at 1 µM [1]: 79%
viability at 10 µM [2]: 67%
viability at 100 µM [3]: 40%
growth at 10 µM [4]: 102%
growth at 10 µM [5]: 114%
growth at 10 µM [6]: 106%
growth at 10 µM [7]: 107%
growth at 10 µM [8]: 110%
growth at 10 µM [9]: 105%
growth at 10 µM [10]: 107%
growth at 10 µM [11]: 107%
growth at 10 µM [12]: 101%
growth at 10 µM [13]: 111%
growth at 10 µM [14]: 96.5%
growth at 10 µM [15]: 99.6%
growth at 10 µM [16]: 127%
growth at 10 µM [17]: 80.6%
growth at 10 µM [18]: 96.2%
growth at 10 µM [19]: 91.7%
growth at 10 µM [20]: 107%
growth at 10 µM [21]: 91.7%
growth at 10 µM [22]: 104%
growth at 10 µM [23]: 114%
growth at 10 µM [24]: 101%
growth at 10 µM [26]: 73.4%
growth at 10 µM [27]: 99.6%
growth at 10 µM [28]: 120%
growth at 10 µM [30]: 41.5%
growth at 10 µM [31]: 116%
growth at 10 µM [32]: 98.7%
growth at 10 µM [33]: 117%
growth at 10 µM [46]: 107%
growth at 10 µM [34]: 100%
growth at 10 µM [35]: 115%
growth at 10 µM [36]: 121%
growth at 10 µM [37]: 102%
growth at 10 µM [38]: 111%
growth at 10 µM [47]: 65.3%
growth at 10 µM [39]: 94.3%
growth at 10 µM [40]: 150%
growth at 10 µM [41]: 109%
growth at 10 µM [48]: 83.3%
growth at 10 µM [42]: 126%
growth at 10 µM [43]: 85.7%
growth at 10 µM [44]: 116%
residual activity [45]: 61%
